From ChEMBL document CHEMBL4725305, “Optimizing the aryl-triazole of cjoc42 for enhanced gankyrin binding and anti-cancer activity” (Bioorg Med Chem Lett, 2020)
Active and inactive are the calls of the source. No cut-off for these calls is given here.

What was measured:
[1] = target: T1, 26S proteasome non-ATPase regulatory subunit 10 (Homo sapiens) (UniProt O75832); assay: Binding affinity to gankyrin (unknown origin) assessed as increase in melting temperature at 300 uM by thermal shift assay
T1 sequence (whole entry): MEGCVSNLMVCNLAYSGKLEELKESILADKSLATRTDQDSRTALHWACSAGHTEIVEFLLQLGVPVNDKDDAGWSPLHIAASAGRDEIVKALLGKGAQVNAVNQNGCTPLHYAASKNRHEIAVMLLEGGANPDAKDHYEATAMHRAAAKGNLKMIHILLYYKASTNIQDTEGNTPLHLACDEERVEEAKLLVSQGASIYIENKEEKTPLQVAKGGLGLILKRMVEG
Method in brief: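 Gankyrin (20 μM) incubated with test compound at 300 μM in protein thermal shift assay; denaturation temperature (T_m) measured and ΔT_m taken relative to protein without ligand. Vehicle control 5% DMSO; cjoc42 at 300 μM as reference control. Each compound tested in triplicate.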

Hep3B = assay: Cytotoxicity against human Hep3B cells assessed as reduction in cell viability incubated for 72 hrs by MTT assay
MDA-MB-231 = assay: Cytotoxicity against human MDA-MB-231 cells assessed as reduction in cell viability incubated for 48 hrs by MTT assay; assay type: functional, cell-based; conditions: MDA-MB-231, 48 h
Method in brief: (§1)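 A549 and MDA-MB-231 cells incubated 24 h before drug addition, then exposed to compound for 48 h at 37 °C, 5% CO2; proliferation read by MTT assay and IC50 derived; tested up to 100 μM.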

A549 = assay: Cytotoxicity against human A549 cells assessed as reduction in cell viability incubated for 48 hrs by MTT assay; assay type: functional, cell-based; conditions: A549, 48 h; method in brief: as §1
HepG2 = assay: Cytotoxicity against human HepG2 cells assessed as reduction in cell viability incubated for 72 hrs by MTT assay; assay type: functional, cell-based; conditions: HepG2, 72 h
Method in brief: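 Hep3B and HepG2 cells incubated 24 h before drug addition, then exposed to compound for 72 h at 37 °C, 5% CO2; proliferation read by MTT assay and IC50 derived; tested up to 100 μM.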

[2] = target: T1, 26S proteasome non-ATPase regulatory subunit 10 (Homo sapiens); assay: Potency index, ratio of change in melting temperature of Cjoc42 to change in melting temperature of compound for binding affinity to gankyrin (unknown origin) assessed as increase in melting temperature at 300 uM by thermal shift assay
Method in brief: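 Gankyrin (20 μM) with compound at 300 μM in thermal shift assay, run in triplicate; ΔT_m of each compound compared with that of cjoc42 (300 μM) tested in parallel as positive control; 5% DMSO vehicle.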

Row | Compound | Activity [1] | other results
1 | Cc1ccc(S(=O)(=O)OCCCc2cn(-c3cccc(Br)c3)nn2)cc1 | Active | 
2 | Cc1ccc(S(=O)(=O)OCCCc2cn(-c3nccs3)nn2)cc1 | inactive | 
3 | COc1ccc(-n2cc(CCCOS(=O)(=O)c3ccc(I)cc3)nn2)cc1 | inactive | 
4 | COc1ccccc1-n1cc(CCCOS(=O)(=O)c2ccc(C)cc2)nn1 | Active | 
5 | COC(=O)c1ccc(-n2cc(CCCOS(=O)(=O)c3ccc(C)cc3)nn2)cc1 |  | IC50 (Hep3B): > 100 µM; IC50 (MDA-MB-231): > 100 µM; IC50 (A549): > 100 µM; IC50 (HepG2): > 100 µM
6 | Cc1ccc(S(=O)(=O)OCCCc2cn(-c3ccc(F)cc3)nn2)cc1 | inactive | 
7 | Cc1ccc(S(=O)(=O)OCCCc2cn(-c3ccc(-c4ccccc4)cc3)nn2)cc1 | inactive | 
8 | Cc1ccc(S(=O)(=O)OCCCc2cn(-c3ccccc3-c3ccccc3)nn2)cc1 | Active | 
9 | Cc1ccc(S(=O)(=O)OCCCc2cn(-c3ccccc3C#N)nn2)cc1 | inactive | 
10 | Cc1ccc(S(=O)(=O)OCCCc2cn(-c3ccc(C(C)C)cc3)nn2)cc1 | inactive | 
11 | Cc1ccc(S(=O)(=O)OCCCc2cn(-c3ccc(C(F)(F)F)cc3)nn2)cc1 | Active | IC50 (Hep3B): 42.7 µM; IC50 (MDA-MB-231): > 100 µM; IC50 (A549): > 100 µM; IC50 (HepG2): 42.6 µM
12 | Cc1ccc(S(=O)(=O)OCCCc2cn(-c3ccccc3F)nn2)cc1 | inactive | 
13 | Cc1ccc(S(=O)(=O)OCCCc2cn(-c3cccnc3)nn2)cc1 | inactive | 
14 | COC(=O)c1ccccc1-n1cc(CCCOS(=O)(=O)c2ccc(C)cc2)nn1 | inactive | 
15 | Cc1ccc(S(=O)(=O)OCCCc2cn(-c3ccc(Br)cc3)nn2)cc1 | Active | 
16 | Cc1ccc(S(=O)(=O)OCCCc2cn(-c3cccc(C(F)(F)F)c3)nn2)cc1 | Active | 
17 | N#Cc1cccc(-n2cc(CCCOS(=O)(=O)c3ccc(I)cc3)nn2)c1 | inactive | 
18 | Cc1ccc(-n2cc(CCCOS(=O)(=O)c3ccc(C)cc3)nn2)cc1 | Active | Ratio [2]: 3; IC50 (Hep3B): > 100 µM; IC50 (MDA-MB-231): 36.6 µM; IC50 (A549): 79.9 µM; IC50 (HepG2): > 100 µM

Row | Compound | Activity [1] | other results
19 | CCc1ccc(-n2cc(CCCOS(=O)(=O)c3ccc(C)cc3)nn2)cc1 | inactive | 
20 | COc1ccc(-n2cc(CCCOS(=O)(=O)c3ccc(-c4ccccc4)cc3)nn2)cc1 | inactive | 
21 | COc1cccc(-n2cc(CCCOS(=O)(=O)c3ccc(C)cc3)nn2)c1 | Active | 
22 | Cc1ccc(S(=O)(=O)OCCCc2cn(-c3ccc(I)cc3)nn2)cc1 | inactive | 
23 | Cc1ccc(S(=O)(=O)OCCCc2cn(-c3ccccc3C(F)(F)F)nn2)cc1 | Active | 
24 | CCc1cccc(-n2cc(CCCOS(=O)(=O)c3ccc(C)cc3)nn2)c1 | Active | 
25 | Cc1ccc(S(=O)(=O)OCCCc2cn(-c3ccccn3)nn2)cc1 | inactive | 
26 | Cc1ccc(S(=O)(=O)OCCCc2cn(-c3ccncc3)nn2)cc1 | inactive | 
27 | Cc1ccc(S(=O)(=O)OCCCc2cn(-c3ccccc3C)nn2)cc1 | Active | 
28 | COC(=O)c1ccc(-n2cc(CCCOS(=O)(=O)c3ccc(-c4ccccc4)cc3)nn2)cc1 |  | IC50 (Hep3B): 26 µM
29 | Cc1ccc(S(=O)(=O)OCCCc2cn(-c3ccc(Cl)cc3)nn2)cc1 | Active | 
30 | Cc1ccc(S(=O)(=O)OCCCc2cn(-c3cccc(F)c3)nn2)cc1 | Active | Ratio [2]: 5; IC50 (Hep3B): 82.1 µM; IC50 (MDA-MB-231): > 100 µM; IC50 (A549): > 100 µM; IC50 (HepG2): 61.8 µM
31 | COc1ccc(-n2cc(CCCOS(=O)(=O)c3ccc(C)cc3)nn2)cc1 | Active | IC50 (Hep3B): > 100 µM; IC50 (MDA-MB-231): 72.8 µM; IC50 (A549): 74.6 µM; IC50 (HepG2): > 100 µM
32 | Cc1ccc(S(=O)(=O)OCCCc2cn(-c3cccc(C#N)c3)nn2)cc1 | Active | Ratio [2]: 6; IC50 (Hep3B): 44.9 µM; IC50 (MDA-MB-231): > 100 µM; IC50 (A549): > 100 µM; IC50 (HepG2): > 100 µM
33 | N#Cc1cccc(-n2cc(CCCOS(=O)(=O)c3ccc(-c4ccccc4)cc3)nn2)c1 | inactive | 
34 | CCc1ccccc1-n1cc(CCCOS(=O)(=O)c2ccc(C)cc2)nn1 | inactive | 
35 | Cc1ccc(S(=O)(=O)OCCCc2cn(-c3cccc(C)c3)nn2)cc1 | Active | 
36 | Cc1ccc(S(=O)(=O)OCCCc2cn(-c3ccc(C#N)cc3)nn2)cc1 | inactive | 
